Active and inactive are the calls of the source. No cut-off for these calls is given here.
Experiments:
[1] = Drug uptake in C57BL/6 mouse pancreas at 50 mg/kg, ip treated 5 days/week for 3 weeks by LC/MS/MS analysis; format: ADME, organism-based; conditions: in vivo, 504 h
[2] = molecular target: T1, Protein cereblon/Indoleamine 2,3-dioxygenase 1 (Homo sapiens, UniProt P14902+Q96SW2); experiment: Protac activity at CRBN/IDO1-FLAG expressed in human U87 cells assessed as IDO1 degradation in intracellular nuclear compartment measured at 1 to 10 uM after 24 hrs by Western blotting analysis; format: subcellular; conditions: Nucleus, dose 1-10 µM
Target sequence in this assay (P14902 whole entry, looked up): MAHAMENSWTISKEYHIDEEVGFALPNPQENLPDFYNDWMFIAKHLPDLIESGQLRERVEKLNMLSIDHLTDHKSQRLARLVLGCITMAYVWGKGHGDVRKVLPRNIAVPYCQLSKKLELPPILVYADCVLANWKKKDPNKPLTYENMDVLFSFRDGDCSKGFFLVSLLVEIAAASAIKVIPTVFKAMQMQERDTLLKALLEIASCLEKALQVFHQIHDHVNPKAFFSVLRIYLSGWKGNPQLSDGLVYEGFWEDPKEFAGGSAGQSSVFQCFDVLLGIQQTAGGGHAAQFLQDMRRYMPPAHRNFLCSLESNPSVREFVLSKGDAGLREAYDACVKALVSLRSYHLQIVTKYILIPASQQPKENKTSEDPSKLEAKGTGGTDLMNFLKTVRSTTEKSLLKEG
Target sequence in this assay (Q96SW2 whole entry, looked up): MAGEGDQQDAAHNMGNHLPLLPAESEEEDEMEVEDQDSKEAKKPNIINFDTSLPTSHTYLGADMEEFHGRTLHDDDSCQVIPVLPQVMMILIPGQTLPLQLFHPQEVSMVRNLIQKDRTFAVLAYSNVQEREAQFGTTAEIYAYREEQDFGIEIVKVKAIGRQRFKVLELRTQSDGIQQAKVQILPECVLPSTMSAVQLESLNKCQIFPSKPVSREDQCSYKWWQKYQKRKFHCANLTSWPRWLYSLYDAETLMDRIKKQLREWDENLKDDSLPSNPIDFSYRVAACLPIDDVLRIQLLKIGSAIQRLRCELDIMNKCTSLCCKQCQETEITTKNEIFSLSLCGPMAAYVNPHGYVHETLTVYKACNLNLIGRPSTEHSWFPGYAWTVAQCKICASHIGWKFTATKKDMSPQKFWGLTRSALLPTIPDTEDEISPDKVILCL

Ido1/Crbn (Mus musculus) = Ido1/Crbn (Mus musculus) (UniProt P28776+Q8C7D2); experiment: Protac activity at CRBN/IDO1 non-enzyme mediated p65 phosphorylation in mouse GL261 cells expressing IDO1 cDNA measured at 0.1 to 10 uM after 24 hrs by Western blotting analysis; conditions: dose 0.1-10 µM
[3] = molecular target: T1, Protein cereblon/Indoleamine 2,3-dioxygenase 1; experiment: Binding affinity to CRBN /IDO1 (unknown origin) assessed as ternary complex stability by measuring half-life by bio-layer interferometry assay; format: protein assay
How it was run: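 For the ternary complex, compound was preincubated with a 25-fold molar excess of CRBN, and binding of this binary complex to IDO1 was followed in real time.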
Target sequence in this assay (P14902 whole entry, looked up): as the sequence (P14902 whole entry, looked up) above
Target sequence in this assay (Q96SW2 whole entry, looked up): as the sequence (Q96SW2 whole entry, looked up) above

[4] = molecular target: T1, Protein cereblon/Indoleamine 2,3-dioxygenase 1; experiment: Protac activity at IDO1/CRBN in IFNgamma-stimulated human PC-3 cells assessed as IDO1 degradation by measuring decrease in intracellular protein level measured after 24 hrs by Western blotting analysis; format: cell-based; conditions: dose 1-10 µM, DDE = dose-dependent effect
Target sequence in this assay (P14902 whole entry, looked up): as the sequence (P14902 whole entry, looked up) above
Target sequence in this assay (Q96SW2 whole entry, looked up): as the sequence (Q96SW2 whole entry, looked up) above

[5] = molecular target: T1, Protein cereblon/Indoleamine 2,3-dioxygenase 1; experiment: Protac activity at IDO1/CRBN in IFNgamma-stimulated human U87 cells assessed as IDO1 degradation at 10 uM measured after 24 hrs by Western blotting analysis relative to control; format: cell-based
How it was run: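 U87 GBM cells primed with human IFNγ 50 ng/mL for 24 h, then exposed to PROTAC at 10 μM for 24 h. Lysates run on western blot; IDO1 bands quantified by densitometry and expressed as percent of normalized IDO1 protein level.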
Target sequence in this assay (P14902 whole entry, looked up): as the sequence (P14902 whole entry, looked up) above
Target sequence in this assay (Q96SW2 whole entry, looked up): as the sequence (Q96SW2 whole entry, looked up) above

[6] = molecular target: T1, Protein cereblon/Indoleamine 2,3-dioxygenase 1; experiment: Protac activity at CRBN/IDO1-FLAG expressed in human U87 cells assessed as IDO1 degradation in intracellular cytoplasmic compartment measured at 1 to 10 uM after 24 hrs by Western blotting analysis; format: subcellular; conditions: Cytoplasm, dose 1-10 µM
Target sequence in this assay (P14902 whole entry, looked up): as the sequence (P14902 whole entry, looked up) above
Target sequence in this assay (Q96SW2 whole entry, looked up): as the sequence (Q96SW2 whole entry, looked up) above

[7] = molecular target: T1, Protein cereblon/Indoleamine 2,3-dioxygenase 1; experiment: Protac activity at IDO1/CRBN in IFNgamma-stimulated human U87 cells assessed as IDO1 degradation measured after 24 hrs by Western blotting analysis; format: cell-based
How it was run: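 U87 cells given human IFNγ 50 ng/mL for 24 h to induce IDO1, then PROTAC over a dose range starting at 0.01 μM and rising to 30 μM for 24 h. Western blot read-out. IDO1 band densitometry normalized to untreated samples and fitted to give DC50, the concentration giving 50% IDO1 degradation. n = 3 independent experiments, mean ± SEM.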
Target sequence in this assay (P14902 whole entry): as the sequence (P14902 whole entry, looked up) above
Target sequence in this assay (Q96SW2 whole entry): as the sequence (Q96SW2 whole entry, looked up) above

[8] = molecular target: Indoleamine 2,3-dioxygenase 1 (Homo sapiens, UniProt P14902); experiment: Binding affinity to IDO1 (unknown origin) assessed as dissociation constant by bio-layer interferometry assay
How it was run: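 Bio-layer interferometry measured binding to IDO1 at 30 °C in PBS with 0.5% DMSO. Kd, kon and koff were derived.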

Sequence of Indoleamine 2,3-dioxygenase 1 (P14902 whole entry): as the sequence (P14902 whole entry, looked up) above
Sequence of Ido1/Crbn (Mus musculus) (P28776 whole entry, looked up): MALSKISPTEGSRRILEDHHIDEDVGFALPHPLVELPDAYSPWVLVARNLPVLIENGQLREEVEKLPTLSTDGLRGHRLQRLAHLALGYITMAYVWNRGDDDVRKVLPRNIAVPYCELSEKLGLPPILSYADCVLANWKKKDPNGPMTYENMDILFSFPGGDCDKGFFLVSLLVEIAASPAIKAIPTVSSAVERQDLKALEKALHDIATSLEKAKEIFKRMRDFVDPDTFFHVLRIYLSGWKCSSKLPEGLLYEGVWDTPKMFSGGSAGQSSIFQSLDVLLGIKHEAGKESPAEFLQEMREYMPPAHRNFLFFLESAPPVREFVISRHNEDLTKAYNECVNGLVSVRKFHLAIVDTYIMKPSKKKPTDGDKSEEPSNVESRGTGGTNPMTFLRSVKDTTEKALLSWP
Sequence of Ido1/Crbn (Mus musculus) (Q8C7D2 whole entry, looked up): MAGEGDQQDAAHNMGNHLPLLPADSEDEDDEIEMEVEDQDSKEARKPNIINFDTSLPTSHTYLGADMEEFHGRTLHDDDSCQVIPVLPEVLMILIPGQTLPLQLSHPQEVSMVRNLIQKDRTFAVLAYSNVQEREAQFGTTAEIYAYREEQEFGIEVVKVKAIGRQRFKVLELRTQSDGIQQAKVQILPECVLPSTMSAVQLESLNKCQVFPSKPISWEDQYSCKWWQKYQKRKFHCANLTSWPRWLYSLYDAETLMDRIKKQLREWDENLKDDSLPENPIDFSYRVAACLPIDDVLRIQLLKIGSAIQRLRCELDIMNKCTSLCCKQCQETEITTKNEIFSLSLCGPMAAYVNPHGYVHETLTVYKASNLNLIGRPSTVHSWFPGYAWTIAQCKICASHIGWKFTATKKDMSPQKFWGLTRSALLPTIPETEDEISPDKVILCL

Structure (SMILES): C[C@@H](C(=O)Nc1ccc(OC2CCN(C(=O)CCOCCOCCNc3cccc4c3C(=O)N(C3CCC(=O)NC3=O)C4=O)CC2)cc1)[C@H]1CC[C@@H](c2ccnc3ccc(F)cc32)CC1 (some centres undefined)
- Drug uptake [1]: Active
- Activity [2]: Active
- inhibition (Ido1/Crbn (Mus musculus)): Active
- T1/2 [3]: 7.7 min
- Activity [4]: Dde
- Activity [5]: 94%
- Activity [6]: Active
- EC50 [7]: 329 nM
- Kd [8]: 640 nM

Source: ChEMBL document CHEMBL5150051, “Identification and Characterization of a Novel Indoleamine 2,3-Dioxygenase 1 Protein Degrader for Glioblastoma” (J Med Chem, 2022)
